Calls of active or inactive are those of the source. No cut-off for these calls is given here.
Legend:
[1] = Cell cycle arrest in human NTUB1 cells assessed as accumulation at G2/M phase at 50 uM after 24 hrs by propidium iodide staining based flow cytometric analysis (reference value: 20.37%); format: functional
In short: (§1)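 8×10^5 NTUB1 cells plated, treated 24 h (alongside 10 µM cisplatin, 1 mM NAC, 50 µM H2O2 controls); harvested by trypsinization, fixed overnight in ice-cold MeOH at −20 °C, stained with 50 µg/mL propidium iodide plus 50 µg/mL RNase A in PBS 30 min at room temperature; cell-cycle phase fractions and sub-G1 (apoptotic) DNA content by FACScan flow cytometry; three independent experiments.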

[2] = Cell cycle arrest in human NTUB1 cells assessed as accumulation at subG1 phase after 24 hrs by propidium iodide staining based flow cytometric analysis; format: functional; in short: as §1
[3] = Cell cycle arrest in human NTUB1 cells assessed as accumulation at subG1 phase at 75 uM after 24 hrs by propidium iodide staining based flow cytometric analysis (reference value: 6.68%); format: functional; in short: as §1
[4] = Induction of apoptosis in human NTUB1 cells assessed as increase in JC-1 probe monomers at 10 uM after 24 hrs by flow cytometric analysis; format: functional
In short: (§2)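 NTUB1 bladder carcinoma cells (3 × 10^5) in RPMI 1640 with 10% FBS at 37 °C, 5% CO2, exposed to test agent (10, 25 or 50 µM) with 10 µM CCCP as positive control. Stained 30 min with 1 µM JC-1 in medium, washed, trypsinised, resuspended in PBS/2% BSA. Flow cytometry read green monomer and red aggregate fluorescence; the aggregate/monomer ratio represents membrane potential.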

[5] = Increase in ROS generation in human NTUB1 cells at 25 uM after 24 hrs by H2DCFDA staining based flow cytometeric analysis relative to control; format: functional
In short: (§3)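 NTUB1 cells (3×10^5 per 6 cm dish) treated 24 h (20 µM cisplatin and 1 mM NAC controls; medium-only control); 10 µM H2DCFDA added 30 min before harvest; trypsinized, PBS-washed, DCF green fluorescence (525 nm band pass, region M1) measured immediately by flow cytometry; percent change vs control; mean ± SD, n = 3.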

[6] = Induction of apoptosis in human NTUB1 cells assessed as decrease in JC-1 aggregation at 25 uM after 24 hrs by flow cytometric analysis; format: functional; set-up: scale not given: the % may be the effect or the level left
In short: (§4)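 NTUB1 cells (3×10^5) treated with 10, 25 or 50 µM (10 µM CCCP control), then loaded with 1 µM JC-1 in medium 30 min; washed in PBS, trypsinized, resuspended in PBS/2% BSA; green monomer (R2) and red aggregate (R1) fluorescence by flow cytometry, aggregate/monomer ratio representing membrane potential.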

[7] = Induction of apoptosis in human NTUB1 cells assessed as increase in JC-1 probe monomers at 50 uM after 24 hrs by flow cytometric analysis; format: functional; in short: as §4
[8] = Cytotoxicity against human NTUB1 cells after 72 hrs by MTT assay; format: functional, cell-based; settings: NTUB1, 72 h
In short: (§5)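 Cells seeded 1800/well in 96-well plates, preincubated overnight at 37 °C, then exposed to graded concentrations for 72 h at 37 °C (NTUB1, PC3 in RPMI 1640; SV-HUC1 in F12; 10% FBS, 5% CO2). MTT (2 mg/mL) added 3 h, formazan dissolved in DMSO, absorbance 540 nm; viability as percent of control; IC50 by median-effect analysis, mean ± SD.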

[9] = biological target: Cellular tumor antigen p53 (Homo sapiens) (UniProt P04637); assay: Increase in p53 phosphorylation in human NTUB1 cells after 24 hrs by Western blot analysis; format: cell-based
Sequence of Cellular tumor antigen p53 (Homo sapiens) (P04637 whole entry, looked up): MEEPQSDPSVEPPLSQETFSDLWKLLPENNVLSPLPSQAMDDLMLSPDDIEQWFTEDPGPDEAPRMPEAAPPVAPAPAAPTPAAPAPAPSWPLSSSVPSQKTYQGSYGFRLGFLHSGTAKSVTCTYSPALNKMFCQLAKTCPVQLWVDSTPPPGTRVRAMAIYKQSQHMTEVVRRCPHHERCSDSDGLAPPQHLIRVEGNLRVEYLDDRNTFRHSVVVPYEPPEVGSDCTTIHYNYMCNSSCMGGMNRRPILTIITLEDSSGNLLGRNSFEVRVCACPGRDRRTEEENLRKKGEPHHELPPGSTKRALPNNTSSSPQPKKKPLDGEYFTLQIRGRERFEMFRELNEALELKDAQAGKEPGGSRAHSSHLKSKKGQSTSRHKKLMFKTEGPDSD
In short: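 NTUB1 cells exposed 24 h to 0–50 µM (10 µM cisplatin comparator), or to 50 µM with or without 1 mM NAC; lysed in boiled sample buffer, SDS–PAGE, nitrocellulose semi-dry transfer, milk-blocked in TBST, primary antibodies (p-p53 Ser15, p53 DO1, β-actin) overnight at 4 °C, secondary 1 h, ECL detection; triplicate experiments.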

[10] = Cytotoxicity against immortalized human SV-HUC1 cells after 72 hrs by MTT assay; format: cell-based; settings: sv-huc1, 72 h; in short: as §5
[11] = Cell cycle arrest in human NTUB1 cells assessed as accumulation at S phase at 50 uM after 24 hrs by propidium iodide staining based flow cytometric analysis (reference value: 20.37%); format: functional; in short: as §1
[12] = Cell cycle arrest in human NTUB1 cells assessed as accumulation at G2/M phase at 75 uM after 24 hrs by propidium iodide staining based flow cytometric analysis (reference value: 20.37%); format: functional; in short: as §1
[13] = Increase in ROS generation in human NTUB1 cells at 10 uM after 24 hrs by H2DCFDA staining based flow cytometeric analysis relative to control; format: functional; in short: as §3
PC-3 = assay: Cytotoxicity against human PC3 cells after 72 hrs by MTT assay; format: functional, cell-based; in short: as §5
[14] = Cell cycle arrest in human NTUB1 cells assessed as accumulation at S phase at 25 uM after 24 hrs by propidium iodide staining based flow cytometric analysis (reference value: 20.37%); format: functional; in short: as §1
[15] = Induction of apoptosis in human NTUB1 cells assessed as decrease in JC-1 aggregation at 10 uM after 24 hrs by flow cytometric analysis; format: functional; set-up: scale not given: the % may be the effect or the level left; in short: as §2
[16] = Induction of apoptosis in human NTUB1 cells assessed as decrease in JC-1 aggregation at 50 uM after 24 hrs by flow cytometric analysis; format: functional; set-up: scale not given: the % may be the effect or the level left; in short: as §4
NTUB1 = assay: Induction of apoptosis in human NTUB1 cells assessed as activation of caspase 3 at 10 to 50 uM by Western blot analysis; format: functional, cell-based
[17] = Cell cycle arrest in human NTUB1 cells assessed as accumulation at G1 phase at 50 uM after 24 hrs by propidium iodide staining based flow cytometric analysis (reference value: 50.64%); format: functional; in short: as §1
[18] = Cell cycle arrest in human NTUB1 cells assessed as accumulation at S phase at 75 uM after 24 hrs by propidium iodide staining based flow cytometric analysis (reference value: 20.37%); format: functional; in short: as §1
[19] = Induction of apoptosis in human NTUB1 cells assessed as increase in JC-1 probe monomers at 25 uM after 24 hrs by flow cytometric analysis; format: functional; in short: as §4
[20] = Cell cycle arrest in human NTUB1 cells assessed as accumulation at G2/M phase at 25 uM after 24 hrs by propidium iodide staining based flow cytometric analysis (reference value: 20.37%); format: functional; in short: as §1
[21] = Cell cycle arrest in human NTUB1 cells assessed as accumulation at subG1 phase at 50 uM after 24 hrs by propidium iodide staining based flow cytometric analysis (reference value: 6.68%); format: functional; in short: as §1
[22] = Cell cycle arrest in human NTUB1 cells assessed as accumulation at G1 phase at 75 uM after 24 hrs by propidium iodide staining based flow cytometric analysis (reference value: 50.64%); format: functional; in short: as §1
[23] = Cell cycle arrest in human NTUB1 cells assessed as accumulation at subG1 phase at 25 uM after 24 hrs by propidium iodide staining based flow cytometric analysis (reference value: 6.68%); format: functional; in short: as §1
[24] = Cell cycle arrest in human NTUB1 cells assessed as accumulation at G1 phase at 25 uM after 24 hrs by propidium iodide staining based flow cytometric analysis (reference value: 50.64%); format: functional; in short: as §1

C=C(C)[C@@H]1CC[C@]2(C)[C@H](C(=O)C=C3[C@@H]4C[C@@](C)(C(=O)NC(C)C)CC[C@]4(C)CC[C@]32C)[C@@]1(C)CCC(=O)NC(C)C
Activity [1]: 5.22% | Activity [2]: Dose-dependent effect | Activity [3]: 78.4% | Activity [4]: 94.14% | Activity [5]: 85.6% | Activity [6]: 12.65% | Activity [7]: 55.65% | IC50 [8]: 4.76 µM | Activity [9]: Dose-dependent effect | Activity [10]: Non-toxic | Activity [11]: 3.15% | Activity [12]: 4% | Activity [13]: 66.1% | Activity (PC-3): Active | Activity [14]: 12.7% | Activity [15]: 5.45% | Activity [16]: 44.07% | Activity (NTUB1): inactive | Activity [17]: 35.7% | Activity [18]: 2.79% | Activity [19]: 87.17% | Activity [20]: 12.7% | Activity [21]: 55.7% | Activity [22]: 14.7% | Activity [23]: 20.4% | Activity [24]: 49.5%

From ChEMBL document CHEMBL1806419, “18β-Glycyrrhetinic acid derivatives induced mitochondrial-mediated apoptosis through reactive oxygen species-mediated p53 activation in NTUB1 cells” (Bioorg Med Chem, 2011)
